# Experiment: Inhibition of Vibrio cholerae alpha-carbonic anhydrase preincubated for 15 mins by stopped-flow CO2 hydration assay
# Summary of the method: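 Stopped-flow CO2 hydration assay, phenol red 0.2 mM read at 557 nm, 20 mM Hepes pH 7.4 with 20 mM NaBF4 for ionic strength. Initial rates followed 10–100 s, CO2 1.7–17 mM. Inhibitor (10 mM DMSO stock, buffer dilutions down to 0.01 nM) preincubated with enzyme 15 min at RT. Uncatalyzed rate subtracted; Ki by nonlinear least squares and Cheng–Prusoff, mean of ≥3 determinations.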
row,SMILES,Ki
1,C=CCn1c(SCC(=O)Nc2ccc(S(N)(=O)=O)cc2)nc2ccc(C)cc2c1=O,6 nM
2,Cc1ccc2nc(SCC(=O)Nc3ccc(S(N)(=O)=O)cc3)n(Cc3ccccc3)c(=O)c2c1,2.7 nM
3,Cc1cccc2c(=O)n(Cc3ccccc3)c(SCC(=O)Nc3ccc(S(N)(=O)=O)cc3)nc12,8.5 nM
4,COc1ccc2nc(SCC(=O)Nc3ccc(S(N)(=O)=O)cc3)n(Cc3ccccc3)c(=O)c2c1,> 10000 nM
5,COc1cccc2c(=O)n(Cc3ccccc3)c(SCC(=O)Nc3ccc(S(N)(=O)=O)cc3)nc12,> 10000 nM
6,C=CCn1c(SCC(=O)Nc2ccc(S(N)(=O)=O)cc2)nc2ccc([N+](=O)[O-])cc2c1=O,6.6 nM
7,NS(=O)(=O)c1ccc(NC(=O)CSc2nc3ccc([N+](=O)[O-])cc3c(=O)n2Cc2ccccc2)cc1,> 10000 nM
8,Cc1cccc2nc(SCC(=O)Nc3ccc(S(N)(=O)=O)cc3)n(Cc3ccccc3)c(=S)c12,7.7 nM
9,Cc1ccc2nc(SCC(=O)Nc3ccc(S(N)(=O)=O)cc3)n(Cc3ccccc3)c(=S)c2c1,5.5 nM
10,Cc1cccc2c(=S)n(Cc3ccccc3)c(SCC(=O)Nc3ccc(S(N)(=O)=O)cc3)nc12,8.7 nM
11,COc1cccc2c(=S)n(Cc3ccccc3)c(SCC(=O)Nc3ccc(S(N)(=O)=O)cc3)nc12,7.9 nM
12,NS(=O)(=O)c1ccc(NC(=O)CSc2nc3ccc([N+](=O)[O-])cc3c(=S)n2Cc2ccccc2)cc1,> 10000 nM
